From PubChem BioAssay
Compounds with a hit are over-represented: about 2.9% of the library has one in this group of screens.
TRPC6 inh = inhibitors of mouse TRPC6 channel; Q61143; hit rate 1.1% among 310,000; HEK293-TRPC6, membrane potential dye, ACh-evoked depolarization; active compounds read low; B-score at 10 µM;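 active = B-score under library mean minus 3 SD, initial fluorescence not abnormally high, positive integrated signal ratio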;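 also: B-score derived from integrated fluorescence ratio over the kinetic read; more negative B-score means stronger inhibition of depolarization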
TRPC6 activator = activates the mouse TRPC6 cation channel. Q61143. hit rate 0.13% among 310,000. B-score at 10 µM. AID 2550. HEK293-TRPC6 membrane potential dye fluorescence; active compounds read high;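 active = B-score of the integrated fluorescence ratio above library mean plus 3 SD, and starting fluorescence ratio within library mean plus 5 SD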;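 also: higher score means more depolarization so channel activation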
TRPC4 act = TRPC4 (mouse) channel activation | Q9QUQ5 | HEK293 TRPC4beta/mu-opioid, Fluo4 calcium fluorescence; active compounds read high | B-score at 10 µM | hit rate 0.49% among 310,000 | AID 2237;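 active = B-score above 5 SD of library B-scores, and initial fluorescence ratio not above library mean plus 5 SD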;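 also: positive B-score marks a calcium rise read as TRPC4 activation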
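Assay system: HEK293 stable line with TRPC4beta plus mu-opioid receptor; schedule: 45 min room-temperature Fluo4 loading, 110 s read; technique: kinetic Fluo4 calcium fluorescence; evaluation: integrated baseline-normalised fluorescence ratio, converted to per-well B score; controls: buffer (low) and maximal DAMGO (high)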
TRPC4 block = blocks the mouse TRPC4 cation channel | B-score at 10 µM | HEK293 TRPC4beta/mu-opioid, DAMGO-evoked Fluo4 calcium flux; active compounds read low | hit rate 0.39% among 300,000;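 active = B-score over 3 SD under the library average, no early fluorescence shift, positive overall ratio signal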
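System: stable TRPC4beta/mu-opioid receptor HEK293 cells; Dosing: single-point compound dosing; Measured by: Fluo4 Ca2+ flux fluorescence; Read-out basis: per-well B score of integrated baseline-normalized Fluo4 ratio.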
TRPC4 potent = allosteric potentiators of mouse TRPC4 channel. Q9QUQ5. HEK293 TRPC4beta/mu-opioid, DAMGO EC20, Fluo-4 Ca2+ flux; active compounds read high. B-score at 10 µM. AID 2227. hit rate 0.42% among 310,000;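 active = B-score of calcium response area above 5 SD of library B-scores, with initial fluorescence ratio within 5 SD of library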
Kir21 inh = blocks the mouse Kir2.1 inward-rectifier potassium channel; hit rate 0.85% among 310,000; P35561; B-score at 10 µM; HEK293-Kir2.1, FluxOR thallium flux fluorescence; active compounds read low; AID 1672;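 active = fluorescence ratio B-score at or below minus 3 SD of library scores, with starting-brightness B-score within 2 SD, cut at about -4.2 in these data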;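 also: channel flux triggered by added potassium and thallium sulfate stimulus; B-score of peak minus minimum fluorescence over baseline after thallium stimulus; more negative B-score means stronger Kir2.1 block with less thallium influx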
TRPC4 sel inh 2 = second check of whether TRPC6 inhibitors also affect mouse TRPC4 | HEK293 TRPC4/MOR, membrane potential dye fluorescence; channel activated by saturating DAMGO dose | inhibition, % at 10 µM | AID 2776 | shares compounds with TRPC6 inh | hit rate 42% among 920;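 active = compounds whose fluorescence signal differed from control wells by over 3 SD, either direction, in both duplicate plates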
TRPC4 spec = mouse TRPC4 off-target activity of TRPC6 inhibitors; shares compounds with TRPC6 inh; HEK293 TRPC4/mu-opioid, membrane potential fluorescence; hit rate 61% among 920; activity change, negative = inhibition, % at 10 µM;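 active = rise or fall in signal beyond 3 SD of buffer-only wells in both replicate plates, either sign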;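 also: integrated kinetic ratio of fluorescence range over baseline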
HEK293 MPD ctr 2-1 = parental HEK293 nonspecific activity of TRPC6 inhibitors, second screen; parental HEK293 membrane potential dye fluorescence; maximal acetylcholine challenge after compound addition; AID 2779; hit rate 31% among 920; signal change vs control, % at 10 µM; shares compounds with TRPC6 inh;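 active = membrane potential signal moving either way by over 3 SD of the maximum-effect control, in both duplicate plates, meaning non-specific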
HEK293 MPD ctr-1 = counter-screen for TRPC6 inhibitors: effect in parental HEK293 cells; shares compounds with TRPC6 inh; parental HEK293 membrane potential dye fluorescence; membrane potential signal change, % at 10 µM; hit rate 60% among 920;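 active = membrane potential signal shifting up or down by more than 3 SD of buffer-only wells, on both duplicate plates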
HEK293 MPD ctr-2 = counter-screen for TRPC6 modulators: effect in parental HEK293 cells; shares compounds with TRPC6 inh; membrane potential dye fluorescence; membrane potential signal change, % at 10 µM; hit rate 51% among 2,400;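 active = membrane potential signal moves up or down beyond 5 SD from buffer-only wells, on both duplicate plates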
HEK293 MPD ctr 2-2 = parental HEK293 nonspecific activity of TRPC6 modulators, second screen; shares compounds with TRPC6 inh; membrane potential dye fluorescence; after compound, maximal acetylcholine stimulation; inhibition, % at 10 µM; hit rate 14% among 2,400;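 active = membrane potential signal drops by more than 5 SD from the mean control signal, in both duplicate plates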
TRPC4/MOR mod = mouse TRPC4 off-target activity of TRPC6 modulators; HEK293 TRPC4/mu-opioid, membrane potential fluorescence; shares compounds with TRPC6 inh; percent change from control (negative = decrease, positive = increase), % at 10 µM; hit rate 69% among 2,400;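 active = membrane potential signal moved up or down beyond 5 SD of buffer control wells, in both duplicate plates, actives on both sides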
TRPC4/MOR inh 2 = second check of whether TRPC6 modulators also affect mouse TRPC4; shares compounds with TRPC6 inh; HEK293 TRPC4/mu-opioid, membrane potential dye fluorescence; stimulated with maximal-effect DAMGO; inhibition, % at 10 µM; hit rate 55% among 2,400; AID 488928;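 active = drop in membrane potential signal beyond 5 SD of the control wells in both duplicate plates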;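 also: TRPC4 counter screen for TRPC6 hits run under conditions tuned for TRPC6 not TRPC4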
TRPC6 inh conf = confirmation of mouse TRPC6 inhibitors. HEK293-TRPC6, membrane potential dye, ACh-evoked depolarization. hit rate 43% among 3,300. shares compounds with TRPC6 inh. inhibition, % at 10 µM;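 active = fluorescence ratio falls more than 5 SD below the full-stimulation control mean, in both duplicate runs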;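 also: integrated fluorescence ratio of peak minus minimum over baseline after agonist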
TRPC6 act conf = mouse TRPC6 activator confirmation; shares compounds with TRPC6 inh; HEK293-TRPC6 membrane potential dye fluorescence, FDSS; activation, % at 10 µM; hit rate 11% among 2,800; AID 488961;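 active = ratio signal rise beyond 5 SD above unstimulated control wells' mean, seen in both duplicate runs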
A number is an active result; i = inactive; nt = no result given; + = active, no number.

SMILES	TRPC6 inh	TRPC6 activator	TRPC4 act	TRPC4 block	TRPC4 potent	Kir21 inh	HEK293 MPD ctr-2	HEK293 MPD ctr 2-2	TRPC4/MOR mod	TRPC4/MOR inh 2	TRPC6 inh conf	TRPC6 act conf	others
Cc1ccc(C(=O)NNC2=Nc3cccc4cccc2c34)cc1	-5.3	i	i	i	i	i	i	i	i	i	i	i
CCN(CC)CCN(C(=O)c1ccc2c(c1)OCCO2)c1nc2cc3c(cc2s1)OCO3	-5.8	i	i	i	i	i	i	i	-23%	84%	50%	i
CCOc1ccc(N(C)c2ccc(/C=C3/SC(=S)NC3=O)cc2)cc1	i	18	i	i	i	i	i	i	82%	i	i	i
Cc1ccc(S(=O)(=O)/N=C2/NC(=O)/C(=C\c3cc(Br)cc(Br)c3O)S2)cc1	i	71.3	64	i	34	i	+	i	197.5%	i	i	401.5%
COc1ccc[nH]c1=O	-5.99	i	i	i	i	i	i	i	i	i	i	i
Cc1ccc(CNc2ccc3c(c2)nc(C)n3C)cc1	-8.1	i	i	i	i	i	nt	nt	nt	nt	66%	i	TRPC4 sel inh 2=50%;TRPC4 spec=-15%;HEK293 MPD ctr 2-1=i;HEK293 MPD ctr-1=-176%
CCOC(=O)c1ccc(COc2ccc(C(C)C)cc2)o1	i	i	i	i	i	i	nt	nt	nt	nt	nt	nt
CCOC(=O)N1CCN(C(=O)CSc2nc3ccccc3c(=O)n2-c2ccccc2)CC1	i	17	i	i	i	i	118%	i	30%	i	nt	172%
COc1ccccc1CNC(=O)CN1C(=O)c2ccc([N+](=O)[O-])cc2C1=O	i	i	i	i	i	i	nt	nt	nt	nt	nt	nt
C#CCn1cc(/C=N/Nc2nc3ccccc3[nH]2)c2ccccc21	-7.77	i	i	i	i	-6.4	-190.5%	80.5%	-40.0%	91.0%	74.0%	i
COc1cccc2c(C)cc(N3CCCCCC3)nc12	-9.4	i	i	i	i	i	-262%	i	-47%	86%	46%	i
O=C(Cc1ccccc1)NNc1c2ccccc2nc2ccccc12	i	i	i	i	i	i	nt	nt	nt	nt	nt	nt
CCn1cnc2scc(-c3ccccc3)c2c1=O	i	i	i	i	i	i	nt	nt	nt	nt	nt	nt
CCOC(=O)C1(Cc2ccccc2)CCCN(Cc2cnn(CC)c2)C1 (stereo not drawn)	i	i	i	i	i	i	nt	nt	nt	nt	nt	nt
O=C(CSc1nnc(NC(=O)C2CC(=O)N(c3ccc(F)cc3)C2)s1)NCc1ccco1 (stereo not drawn)	i	i	i	i	i	i	nt	nt	nt	nt	nt	nt
CN1CCN(Cc2nc3c(c(=O)[nH]c(=O)n3C)n2CCc2ccccc2)CC1	i	i	i	i	i	i	nt	nt	nt	nt	nt	nt
O=C(NCCCN1CCCC1)c1ccc2c(c1)N(Cc1ccccc1)CCS2	-5.9	i	i	i	i	i	i	i	-8.5%	80%	62%	i
O=C(c1cc2ccccc2[nH]1)N(Cc1cccnc1)CC1CCCN(C2CCCCC2)C1 (stereo not drawn)	i	i	i	i	i	i	nt	nt	nt	nt	nt	nt
CCN(CC)c1ccc(NC(=O)C2CCCC2)cc1	-5.8	i	i	i	i	i	i	i	i	i	i	i
COC(=O)CN1C(=S)N(c2ccc(Cl)cc2)C(=O)C1CC(=O)Nc1ccc(Cl)cc1 (stereo not drawn)	-6.6	i	i	i	i	i	-68%	i	-20%	32%	i	i
Cc1sc2ncnc(N3CCC(C(=O)Nc4ccc(Br)cc4Br)CC3)c2c1C	i	i	i	i	i	i	nt	nt	nt	nt	nt	nt
COc1ccc(C(=O)Nc2ccc(N3CCN(C(=O)c4ccccc4C)CC3)cc2)cc1	i	i	i	i	i	i	nt	nt	nt	nt	nt	nt
COc1ccc(OCC(O)CN2CCN(c3ccc(OC)cc3)CC2)cc1 (stereo not drawn)	i	i	i	i	i	i	nt	nt	nt	nt	nt	nt
CCCCCCc1ccc(N2C[C@H](CCCCC)[C@@H](CC(=O)NCc3ccc(OC)cc3)C2=O)cc1	i	17.1	i	i	i	i	471.5%	i	84.5%	i	i	95.0%
Cc1ccc(CCNC(=O)C2CCCN(S(=O)(=O)c3cccc4nsnc34)C2)cc1 (stereo not drawn)	-6	i	i	i	i	i	i	i	i	i	i	i
SMILES	TRPC6 inh	TRPC6 activator	TRPC4 act	TRPC4 block	TRPC4 potent	Kir21 inh	HEK293 MPD ctr-2	HEK293 MPD ctr 2-2	TRPC4/MOR mod	TRPC4/MOR inh 2	TRPC6 inh conf	TRPC6 act conf	others
CC(C)(C)c1ccc(NC(=O)Nc2ccc3ccccc3n2)cc1	i	i	i	i	i	i	nt	nt	nt	nt	nt	nt
CCC[N+](CC#Cc1ccccc1)(CCC)CC(=O)c1ccc(Cl)cc1	-5.7	i	i	i	i	i	332%	i	77%	52%	68%	nt
Cn1c(=O)c2c(nc(Cc3ccc(N)cc3)n2C)n(C)c1=O	i	i	i	i	i	i	nt	nt	nt	nt	nt	nt
CCCN1CCN(c2nc(-c3cccs3)nc3ccccc23)CC1	-6.1	i	i	i	i	i	-64%	i	-15%	52%	i	i
Brc1ccc(Oc2ncc(CN3CCN(c4ccccc4)CC3)s2)cc1	-5.4	i	i	i	i	i	i	i	i	i	i	i
O=C1/C(=C\c2ccc(O)c(O)c2)C(c2ccccc2)=NN1c1ccccc1	i	i	i	i	i	i	nt	nt	nt	nt	nt	nt
COc1ccc(S(=O)(=O)NC2CC2)cc1Cl	i	i	i	i	i	i	nt	nt	nt	nt	nt	nt
